Reference: ChEMBL document CHEMBL1130327, “Synthesis and antimalarial effects of phenothiazine inhibitors of a Plasmodium falciparum cysteine protease” (J Med Chem, 1997)

Columns and labels:
Hemozoin [1] = experiment: Inhibition of hemoglobin degradation as percentage of organisms with dark swollen food vacuoles; 10-50%; assay type: functional; parameters: scale not given: the % may be the effect or the level left; conditions: Plasmodium falciparum
Falcipain 2 = molecular target: T1, Falcipain 2 (Plasmodium falciparum, UniProt Q9N6S8); experiment: Inhibition of falcipain activity; assay type: functional
T1 sequence (Q9N6S8 whole entry): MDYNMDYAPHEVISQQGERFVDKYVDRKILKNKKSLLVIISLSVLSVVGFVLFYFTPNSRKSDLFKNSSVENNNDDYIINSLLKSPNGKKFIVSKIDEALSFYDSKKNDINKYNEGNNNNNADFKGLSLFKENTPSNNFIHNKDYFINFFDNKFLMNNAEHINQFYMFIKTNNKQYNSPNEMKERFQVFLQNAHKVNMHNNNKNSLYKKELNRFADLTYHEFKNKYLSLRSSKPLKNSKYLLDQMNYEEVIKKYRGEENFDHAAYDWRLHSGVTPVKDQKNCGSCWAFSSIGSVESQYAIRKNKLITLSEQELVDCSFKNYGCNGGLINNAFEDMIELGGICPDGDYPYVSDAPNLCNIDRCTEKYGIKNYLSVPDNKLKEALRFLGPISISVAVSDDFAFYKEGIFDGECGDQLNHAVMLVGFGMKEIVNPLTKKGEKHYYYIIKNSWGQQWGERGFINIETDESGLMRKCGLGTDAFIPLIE
Procedure, shortened: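 Soluble parasite extract containing falcipain (30 nM) preincubated 30 min at room temperature with compound (100× DMSO stocks) and 10 mM DTT in 0.1 M sodium acetate, pH 5.5. Z-Phe-Arg-AMC then added to 50 μM final. Fluorescence (ex 380, em 460 nm) followed continuously for 30 min. Rates compared with DMSO controls. Multiple concentrations tested in duplicate or triplicate; IC50 extrapolated from % control activity curves.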

Plasmodium falciparum [2] = experiment: Inhibition of parasitaemia in [3H]hypoxanthine incorporation assay; assay type: functional, organism-based
Procedure, shortened: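 Ring-stage P. falciparum Itg2 cultures (300 μL) given compound from 100× DMSO stocks for 24 h. [3H]hypoxanthine then added (0.0144 μg, 1.2 μCi per well) for a further 18 h. Cells harvested onto glass-fiber filters and counted by scintillation. Uptake compared with 1% DMSO controls; IC50 extrapolated from % control curves.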

Plasmodium falciparum [3] = experiment: Inhibition of parasitaemia in ring-form development assay; assay type: functional, organism-based
Procedure, shortened: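 Ring-stage Itg2 cultures (2 mL) incubated with compound from 100× DMSO stocks. Medium changed at 24 h with inhibitor maintained. At 48 h, new ring forms per 1000 erythrocytes counted on Giemsa-stained smears and compared with 1% DMSO controls.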

Hemozoin [4] = experiment: Inhibition of hemoglobin degradation as percentage of organisms with dark swollen food vacuoles; 50-90%; assay type: functional; parameters: scale not given: the % may be the effect or the level left; conditions: Plasmodium falciparum
Hemozoin [5] = experiment: Inhibition of hemoglobin degradation as percentage of organisms with dark swollen food vacuoles; assay type: functional; parameters: scale not given: the % may be the effect or the level left; conditions: Plasmodium falciparum
MDCK = experiment: Compound was tested for inhibition of MDCK cell metabolism using MTT assay method.; assay type: functional, cell-based; conditions: Canis lupus familiaris
Procedure, shortened: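 MDCK cells cultured overnight in phenol red-free RPMI with 1–100 μM compound (100× DMSO stocks); medium then replaced with MTT (1 mg/mL) for 2 h. Supernatant removed, ethanol added, absorbance read at 560 nm. Compared with cells given 1% DMSO overnight.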

Hemozoin [6] = experiment: Inhibition of hemoglobin degradation as percentage of organisms with dark swollen food vacuoles; 0-10%; assay type: functional; parameters: scale not given: the % may be the effect or the level left; conditions: Plasmodium falciparum

Row | IC50 (Falcipain 2) [µM] | IC50 (Plasmodium falciparum [2]) [µM] | IC50 (Plasmodium falciparum [3]) [µM] | Structure (SMILES) | other results
1 | 5 | 4 | 6 | O=S1(=O)C2=C(O)CC(c3ccc(Cl)cc3)CC2=Nc2ccc(F)cc21 (stereo not drawn) | Activity (Hemozoin [1]): 50%
2 | 30 |  |  | CC1(C)CC2=Nc3ccc(Cl)cc3SC2=C(O)C1 | 
3 | 4 | 5 | 5 | O=S1(=O)C2=C(O)CC(c3ccccc3)CC2=Nc2ccc(Cl)cc21 (stereo not drawn) | Activity (Hemozoin [4]): 90%
4 | 30 |  |  | COc1ccc(C2CC3=Nc4ccc(Cl)cc4S(=O)(=O)C3=C(O)C2)cc1 (stereo not drawn) | 
5 | 20 |  |  | COc1cccc(C2CC3=Nc4ccc(Cl)cc4SC3=C(O)C2)c1 (stereo not drawn) | 
6 | 20 |  |  | COc1cccc(C2CC3=Nc4ccc(F)cc4SC3=C(O)C2)c1OC (stereo not drawn) | 
7 | 10 |  |  | OC1=C2Sc3cc(Cl)ccc3N=C2CC(c2ccccc2)C1 (stereo not drawn) | 
8 | 4 | 8 | 4 | O=S1(=O)C2=C(O)CC(c3ccc(Cl)cc3)CC2=Nc2ccc(Cl)cc21 (stereo not drawn) | Activity (Hemozoin [1]): 50%
9 | 5 | 60 | 20 | CC1(C)CC2=Nc3ccc(Cl)cc3S(=O)(=O)C2=C(O)C1 | Activity (Hemozoin [5]): > 90%; IC50 (MDCK): > 100 µM
10 | 5 | 100 | 30 | CC1(C)CC2=Nc3ccc(F)cc3S(=O)(=O)C2=C(O)C1 | Activity (Hemozoin [5]): > 90%; IC50 (MDCK): > 100 µM
11 | 10 |  |  | OC1=C2Sc3cc(F)ccc3N=C2CC(c2ccc(Cl)cc2Cl)C1 (stereo not drawn) | 
12 | 10 |  |  | OC1=C2Sc3cc(Cl)ccc3N=C2CC(c2ccc(Cl)cc2Cl)C1 (stereo not drawn) | 
13 | 5 | 3 | 1 | COc1ccc(C2CC3=Nc4ccc(F)cc4S(=O)(=O)C3=C(O)C2)cc1OC (stereo not drawn) | Activity (Hemozoin [1]): 50%
14 | 5 | 4 | 3 | OC1=C2Sc3cc(F)ccc3N=C2CC(c2ccc(Cl)cc2)C1 (stereo not drawn) | Activity (Hemozoin [4]): 90%; IC50 (MDCK): > 100 µM
15 | 40 |  |  | OC1=C2Sc3cc(Cl)ccc3N=C2CCC1 | 
16 | 10 |  |  | COc1ccc(C2CC3=Nc4ccc(Cl)cc4SC3=C(O)C2)cc1 (stereo not drawn) | 
17 | 30 |  |  | COc1ccc(C2CC3=Nc4ccc(Cl)cc4SC3=C(O)C2)cc1OC (stereo not drawn) | 
18 | 20 |  |  | COc1ccc(C2CC3=Nc4ccc(F)cc4SC3=C(O)C2)cc1OC (stereo not drawn) | 
19 | 4 | 6 | 3 | OC1=C2Sc3cc(Cl)ccc3N=C2CC(c2ccc(Cl)cc2)C1 (stereo not drawn) | Activity (Hemozoin [6]): < 10%; IC50 (MDCK): 10 µM
20 | 20 |  |  | OC1=C2Sc3cc(F)ccc3N=C2CC(c2ccccc2)C1 (stereo not drawn) | 
21 | 60 |  |  | CC1(C)CC2=Nc3ccc(F)cc3SC2=C(O)C1 | 
22 | 10 |  |  | COc1cccc(C2CC3=Nc4ccc(Cl)cc4SC3=C(O)C2)c1OC (stereo not drawn) | 
23 | 4 | 2 | 2 | COc1cccc(C2CC3=Nc4ccc(Cl)cc4S(=O)(=O)C3=C(O)C2)c1OC (stereo not drawn) | Activity (Hemozoin [5]): > 90%; IC50 (MDCK): > 100 µM
24 | 5 | 3 | 3 | COc1cccc(C2CC3=Nc4ccc(F)cc4S(=O)(=O)C3=C(O)C2)c1 (stereo not drawn) | Activity (Hemozoin [4]): 90%; IC50 (MDCK): > 100 µM
25 | 20 |  |  | COc1cccc(C2CC3=Nc4ccc(F)cc4SC3=C(O)C2)c1 (stereo not drawn) | 
26 | 30 |  |  | O=S1(=O)C2=C(O)CC(c3ccc(Cl)cc3Cl)CC2=Nc2ccc(Cl)cc21 (stereo not drawn) | 
27 | 50 |  |  | COc1ccc(C2CC3=Nc4ccc(Cl)cc4S(=O)(=O)C3=C(O)C2)cc1OC (stereo not drawn) | 
